Values after ≈ are worked out from the molar mass of the structure shown. Active and inactive are the calls of the source. The rule behind the calls is not given here.

Common to all, as to format: functional
Assay [1] concerns HCT-15. The experiment in a line: Cytotoxicity against human HCT15 cells after 72 hrs. Particulars: for EC50: HCT-15, 72 h, read-out: ED50 (the source's name). In outline:
(§1)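 Cells kept in RPMI with 10% FBS at 37 °C, 5% CO₂, 100% humidity. Log-phase cells were exposed in triplicate to 0.5–100 μg/mL of compound for 72 h at 37 °C. Cell concentration was measured by protein analysis. ED₅₀ (dose inhibiting 50% of control growth) was read from a semilog plot of concentration (μg/mL) against percent viable cells.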

Assay [2] concerns OVCAR-5. The assay is described as follows: Cytotoxicity against human OVCAR5 cells after 72 hrs. Particulars: OVCAR-5, 72 h, read-out: ED50 (the source's name). In outline: as §1
In assay [3] the test system is UISO-SQC1. The experiment in a line: (§2) Cytotoxicity against human UISO-SQC1 cells after 72 hrs. Put shortly:
as §1

The nature of assay [4]: as §2. The following applies: UISO-SQC1, 72 h, read-out: ED50 (the source's name). Put shortly:
as §1

For the compound `CCCCC[C@H]1CCCCCCCCCC(=O)O[C@@H]2[C@@H](O[C@@H]3O[C@H](C)[C@@H](OC(=O)C(C)C(C)O)[C@H](O)[C@H]3O)[C@H](C)O[C@@H](O[C@H]3[C@H](O[C@H]4[C@H](O1)O[C@H](C)[C@@H](O)[C@@H]4O)O[C@H](COC(=O)C(C)C(C)O)[C@@H](O)[C@@H]3O)[C@@H]2OC(=O)C(C)C` (some centres not stated) [STANSIN 1], the EC50 is more than 24 µg/mL in assay [1] and more than 25 µg/mL in assay [2].

Turning to `CCCCC[C@H]1CCCCCCCCCC(=O)O[C@@H]2[C@@H](O[C@@H]3O[C@H](C)[C@@H](OC(=O)C(C)C(C)O)[C@H](O)[C@H]3O)[C@H](C)O[C@@H](O[C@H]3[C@H](O[C@H]4[C@H](O1)O[C@H](C)[C@@H](O)[C@@H]4O)O[C@H](COC(=O)C(C)C(C)O)[C@@H](O)[C@@H]3O)[C@@H]2OC(=O)CC(C)C` (some centres not stated) [STANSIN 2], the figures for the EC50 in assay [1] and in assay [2] were more than 24 µg/mL and more than 25 µg/mL, respectively.

For the compound `CCCCC[C@H]1CCCCCCCCCC(=O)O[C@@H]2[C@@H](O[C@@H]3O[C@H](C)[C@@H](OC(=O)C(C)C(C)O)[C@H](O)[C@H]3O)[C@H](C)O[C@@H](O[C@H]3[C@H](O[C@H]4[C@H](O1)O[C@H](C)[C@@H](O)[C@@H]4O)O[C@H](COC(=O)C(C)C(C)O)[C@@H](O)[C@@H]3O)[C@@H]2OC(=O)C(C)CC` (some centres not stated) [STANSIN 3], the EC50 in assay [1] is more than 24 µg/mL; in assay [2], more than 25 µg/mL.

With `CCCCC[C@H]1CCCCCCCCCC(=O)O[C@@H]2[C@@H](O[C@@H]3O[C@H](C)[C@@H](OC(=O)C(C)C)[C@H](O)[C@H]3O)[C@H](C)O[C@@H](O[C@H]3[C@H](O[C@H]4[C@H](O1)O[C@H](C)[C@@H](O)[C@@H]4O)O[C@H](CO)[C@@H](O)[C@@H]3O)[C@@H]2OC(=O)C(C)CC` (some centres not stated) [STANSIN 4], the result in assay [1] and in assay [3] was inactive. In addition, in assay [2], the EC50 is 5.5 µg/mL (≈ 5.45 µM).

In the case of `CCCCC[C@H]1CCCCCCCCCC(=O)O[C@@H]2[C@@H](O[C@@H]3O[C@H](C)[C@@H](OC(=O)C(C)CC)[C@H](O)[C@H]3O)[C@H](C)O[C@@H](O[C@H]3[C@H](O[C@H]4[C@H](O1)O[C@H](C)[C@@H](O)[C@@H]4O)O[C@H](CO)[C@@H](O)[C@@H]3O)[C@@H]2OC(=O)C(C)CC` (some centres not stated) [STANSIN 5], the figures for the EC50 in assay [1], in assay [4] and in assay [2] were 24 µg/mL (≈ 23.5 µM), 4 µg/mL (≈ 3.91 µM) and 1.5 µg/mL (≈ 1.47 µM), respectively.
